Assay results taken from ChEMBL document CHEMBL2177003, “Development of target protein-selective degradation inducer for protein knockdown” (Bioorg Med Chem, 2011).
Activity calls are given as the source filed them. The calls are words filed in the database; no cut-off is given here.

Legend:
[1] = target: Baculoviral IAP repeat-containing protein 2 (Homo sapiens) (UniProt Q13490); test: Induction of auto-degradation of Flag-tagged cIAP1 expressed in HT1080 cells at 0.1 to 10 uM by Western blot analysis; type: cell-based; conditions: HT-1080
In short: (§1)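 FLAG-tagged IAP-expressing HT1080 cells (1 × 10⁶), RPMI 1640 with 10% heat-inactivated FBS at 37 °C, 5% CO₂, treated for the stated period in medium with 10% FBS. SDS lysates equalized by BCA, resolved on 10–20% SDS–PAGE, PVDF, skim-milk block. Probed for CRABP-II, cIAP1, FLAG and β-actin with HRP secondaries, visualized by enhanced chemiluminescence.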

HT-1080 [2] = test: Induction of apoptosis in human HT1080 cells assessed as activation of caspase 3/7 at 30 uM after 24 hrs by fluorescence assay; type: functional, cell-based
In short: (§2)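 HT1080 cells seeded at 2 × 10⁴/well, grown 24 h, then compounds added for 24 h with or without 30 μg/mL etoposide. Caspase-3/7 homogeneous reagent added, 10 h at room temperature. Fluorescence read at ex 485/em 535 nm and expressed as fold change in caspase activity. Means of triplicates; ANOVA with Bonferroni-type multiple t test.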

HT-1080 [3] = test: Induction of apoptosis in human HT1080 cells at 1 to 30 uM after 24 hrs by lactate dehydrogenase assay; type: functional, cell-based
In short: (§3)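 HT1080 cells seeded at 2 × 10⁴/well, grown 24 h at 37 °C, then exposed to compounds for 24 h with or without 30 μg/mL etoposide. LDH release measured with a non-radioactive cytotoxicity kit; lysis-buffer wells served as high control. Substrate 30 min at room temperature, stopped, A490 read. Means of triplicates.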

[4] = target: T1, Complex of retinoic acid binding (CRABPII) and inhibitor of apoptosis (cIAP1) proteins (Homo sapiens) (UniProt P29373+Q13490); test: Binding affinity to Flag-tagged cIAP1/CRABP2 expressed in human HT1080 cells assessed as induction in CRABP-2 degradation after 12 hrs by Western blot analysis; type: cell-based; conditions: HT-1080; in short: as §1
HT-1080 [5] = test: Induction of apoptosis in human HT1080 cells after 24 hrs by lactate dehydrogenase assay in presence of etoposide; type: functional, cell-based; in short: as §3
HT-1080 [6] = test: Induction of apoptosis in human HT1080 cells assessed as activation of caspase 3/7 at 30 uM after 24 hrs by fluorescence assay in presence of etoposide; type: functional, cell-based; in short: as §2
XIAP (Homo sapiens) = test: Binding affinity to Flag-tagged XIAP expressed in HT1080 cells assessed as degradation of XIAP at 0.1 to 10 uM after 6 hrs by Western blot analysis; conditions: HT-1080
[7] = target: Baculoviral IAP repeat-containing protein 2 (Homo sapiens) (UniProt Q13490); test: Induction of degradation of Flag-tagged cIAP1 expressed in HT1080 cells at […] by Western blot analysis in presence of MG132; type: cell-based; conditions: HT-1080
IMR-32 [8] = test: Inhibition of cell proliferation in human IMR32 cells at 1 to 30 uM after 72 hrs by Alamarblue assay; type: functional, cell-based
In short: (§4)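 Cells (IMR-32, HT1080 or MCF-7) seeded at 2 × 10⁴/well and grown 24 h at 37 °C. Compounds at various concentrations added for 0–72 h at 37 °C, 5% CO₂. AlamarBlue then added for 3 h at 37 °C. Fluorescence read at ex 540/em 590 nm and converted to percentage cell growth.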

[9] = target: Baculoviral IAP repeat-containing protein 2 (Homo sapiens) (UniProt Q13490); test: Induction of auto-degradation of Flag-tagged cIAP1 expressed in HT1080 cells at […] by Western blot analysis; type: cell-based; conditions: HT-1080
[10] = target: Baculoviral IAP repeat-containing protein 2 (Homo sapiens) (UniProt Q13490); test: Inhibition of MeBS-induced degradation of Flag-tagged cIAP1 expressed in HT1080 cells at 100 to 1000 uM by Western blot analysis; type: cell-based; conditions: HT-1080
IMR-32 [11] = test: Induction of apoptosis in human IMR32 cells assessed as activation of caspase 3/7 at 30 uM after 24 hrs by fluorescence assay; type: functional, cell-based
In short: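 IMR-32 cells seeded at 2 × 10⁴/well, grown 24 h, then exposed to compounds for 24 h. Caspase-3/7 homogeneous reagent added, 0.5 h at room temperature. Fluorescence read at ex 485/em 535 nm and expressed as fold change over control. Means of triplicates; ANOVA with Bonferroni-type multiple t test.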

[12] = target: T1, Complex of retinoic acid binding (CRABPII) and inhibitor of apoptosis (cIAP1) proteins (Homo sapiens); test: Binding affinity to Flag-tagged cIAP1/CRABP2 expressed in human HT1080 cells assessed as formation of ternary complex by GST-pull down assay; type: cell-based; conditions: HT-1080
[13] = target: T1, Complex of retinoic acid binding (CRABPII) and inhibitor of apoptosis (cIAP1) proteins (Homo sapiens); test: Binding affinity to Flag-tagged cIAP1/CRABP2 expressed in human HT1080 cells assessed as induction in cIAP1 degradation at 0.1 to 10 uM after 6 hrs by Western blot analysis; type: cell-based; conditions: HT-1080; in short: as §1
[14] = target: T1, Complex of retinoic acid binding (CRABPII) and inhibitor of apoptosis (cIAP1) proteins (Homo sapiens); test: Binding affinity to Flag-tagged cIAP1/CRABP2 expressed in human HT1080 cells assessed as induction in CRABP-2 degradation at 0.1 to 10 uM after 6 hrs by Western blot analysis; type: cell-based; conditions: HT-1080; in short: as §1
[15] = target: T1, Complex of retinoic acid binding (CRABPII) and inhibitor of apoptosis (cIAP1) proteins (Homo sapiens); test: Binding affinity to Flag-tagged cIAP1/CRABP2 expressed in human MCF7 cells assessed as reduction in CRABP2 level at 0.1 uM to 1 uM after 6 hrs by Western blot analysis; type: cell-based
HT-1080 [16] = test: Induction of apoptosis in human HT1080 cells at 1 to 30 uM after 24 hrs by lactate dehydrogenase assay in presence of etoposide; type: functional, cell-based; in short: as §3
[17] = target: T1, Complex of retinoic acid binding (CRABPII) and inhibitor of apoptosis (cIAP1) proteins (Homo sapiens); test: Binding affinity to Flag-tagged cIAP1/CRABP2 expressed in human HT1080 cells assessed as reduction in CRABP2 level at 0.1 uM to 1 uM after 6 hrs by Western blot analysis; type: cell-based; conditions: HT-1080; in short: as §1
[18] = target: T1, Complex of retinoic acid binding (CRABPII) and inhibitor of apoptosis (cIAP1) proteins (Homo sapiens); test: Binding affinity to Flag-tagged cIAP1/CRABP2 expressed in human HT1080 cells assessed as induction in CRABP-2 degradation after 6 hrs by Western blot analysis; type: cell-based; conditions: HT-1080; in short: as §1
[19] = target: T1, Complex of retinoic acid binding (CRABPII) and inhibitor of apoptosis (cIAP1) proteins (Homo sapiens); test: Binding affinity to Flag-tagged cIAP1/CRABP2 expressed in human HT1080 cells assessed as induction in cIAP1 degradation at 30 uM after 6 hrs by Western blot analysis; type: cell-based; conditions: HT-1080; in short: as §1
[20] = target: T1, Complex of retinoic acid binding (CRABPII) and inhibitor of apoptosis (cIAP1) proteins (Homo sapiens); test: Binding affinity to Flag-tagged cIAP1/CRABP2 expressed in human HT1080 cells assessed as induction in CRABP-2 degradation at 1 uM after 6 hrs by Western blot analysis in presence of MeBS; type: cell-based; conditions: HT-1080
[21] = target: T1, Complex of retinoic acid binding (CRABPII) and inhibitor of apoptosis (cIAP1) proteins (Homo sapiens); test: Binding affinity to Flag-tagged cIAP1/CRABP2 expressed in human HT1080 cells assessed as induction in CRABP-2 degradation at 1 uM after 6 hrs by Western blot analysis in presence of proteasome inhibitor lactacystin; type: cell-based; conditions: HT-1080
In short: (§5)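 HT1080 cells expressing FLAG-tagged cIAP1 were pretreated with proteasome inhibitor (MG132 or lactacystin), then given 1 μM degrader for 6 h. CRABP-II read by Western blot: SDS lysates equalized by BCA, 10–20% SDS–PAGE, PVDF, ECL.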

IMR-32 [22] = test: Inhibition of cell proliferation in human IMR32 cells after 72 hrs by Alamarblue assay; type: functional, cell-based; in short: as §4
MCF7 = test: Inhibition of cell proliferation in human MCF7 cells at 1 to 30 uM after 72 hrs by Alamar blue assay; type: functional, cell-based; in short: as §4
[23] = target: T1, Complex of retinoic acid binding (CRABPII) and inhibitor of apoptosis (cIAP1) proteins (Homo sapiens); test: Binding affinity to Flag-tagged cIAP1/CRABP2 expressed in human IMR32 cells assessed as reduction in MycN level at 1 to 10 uM after 48 hrs by Western blot analysis; type: cell-based; conditions: IMR-32
HT-1080 [24] = test: Inhibition of cell proliferation in human HT1080 cells at 1 to 30 uM after 72 hrs by Alamar blue assay; type: functional, cell-based; in short: as §4
[25] = target: T1, Complex of retinoic acid binding (CRABPII) and inhibitor of apoptosis (cIAP1) proteins (Homo sapiens); test: Binding affinity to Flag-tagged cIAP1/CRABP2 expressed in human HT1080 cells assessed as induction in CRABP-2 degradation at 1 uM after 6 hrs by Western blot analysis; type: cell-based; conditions: HT-1080; in short: as §1
[26] = target: T1, Complex of retinoic acid binding (CRABPII) and inhibitor of apoptosis (cIAP1) proteins (Homo sapiens); test: Binding affinity to Flag-tagged cIAP1/CRABP2 expressed in human IMR32 cells assessed as reduction in CRABP-2 level at 1 to 10 uM after 24 hrs by Western blot analysis; conditions: IMR-32
[27] = target: T1, Complex of retinoic acid binding (CRABPII) and inhibitor of apoptosis (cIAP1) proteins (Homo sapiens); test: Binding affinity to Flag-tagged cIAP1/CRABP2 expressed in human HT1080 cells assessed as induction in CRABP-2 degradation after 48 hrs by Western blot analysis; type: cell-based; conditions: HT-1080; in short: as §1
[28] = target: T1, Complex of retinoic acid binding (CRABPII) and inhibitor of apoptosis (cIAP1) proteins (Homo sapiens); test: Binding affinity to Flag-tagged cIAP1/CRABP2 expressed in human HT1080 cells assessed as induction in CRABP-2 degradation at 1 uM after 6 hrs by Western blot analysis in presence of proteasome inhibitor MG132; type: cell-based; conditions: HT-1080; in short: as §5

Chain of Baculoviral IAP repeat-containing protein 2 (Homo sapiens) (Q13490 whole entry): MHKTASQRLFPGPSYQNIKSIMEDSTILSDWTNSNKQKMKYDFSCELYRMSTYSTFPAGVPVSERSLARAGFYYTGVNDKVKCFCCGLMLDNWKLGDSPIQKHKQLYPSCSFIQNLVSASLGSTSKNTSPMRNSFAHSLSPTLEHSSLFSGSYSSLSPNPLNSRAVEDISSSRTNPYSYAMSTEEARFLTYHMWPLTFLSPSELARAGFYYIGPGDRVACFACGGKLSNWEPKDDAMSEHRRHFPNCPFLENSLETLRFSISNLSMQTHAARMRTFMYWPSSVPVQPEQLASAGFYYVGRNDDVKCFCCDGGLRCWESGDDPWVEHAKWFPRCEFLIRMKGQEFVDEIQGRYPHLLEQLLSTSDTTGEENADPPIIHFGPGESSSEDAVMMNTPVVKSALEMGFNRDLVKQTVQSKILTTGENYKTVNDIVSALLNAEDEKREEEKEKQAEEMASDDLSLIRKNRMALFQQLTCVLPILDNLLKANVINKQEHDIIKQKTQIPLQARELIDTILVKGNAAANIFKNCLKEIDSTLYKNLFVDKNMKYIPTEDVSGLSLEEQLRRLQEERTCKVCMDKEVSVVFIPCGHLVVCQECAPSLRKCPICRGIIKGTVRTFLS

Structure (SMILES) | Activity [1] | Activity [12] | Activity [13] | Activity (HT-1080 [2]) | Activity (HT-1080 [3]) | Activity (HT-1080 [5]) | Activity (HT-1080 [6]) | inhibition (IMR-32 [8]) | Activity (IMR-32 [11]) | also measured
CC1=C(/C=C/C(C)=C/C=C/C(C)=C/C(=O)O)C(C)(C)CC/C1=N\OCC(=O)NCCOCCOCCOC(=O)[C@H](CC(C)C)NC(=O)[C@@H](O)[C@H](N)Cc1ccccc1 | – | – | – | inactive | inactive | Dose-dependent effect | Active | – | – | Activity [4]: Active
CC1=C(/C=C/C(C)=C/C=C/C(C)=C/C(=O)O)C(C)(C)CC/C1=N\OCC(=O)NCCOCCOCCNC(=O)[C@H](CC(C)C)NC(=O)CCCc1ccccc1 | – | inactive | inactive | – | – | – | – | – | – | Activity [14]: inactive
COC(=O)[C@H](CC(C)C)NC(=O)[C@@H](O)[C@H](N)Cc1ccccc1 | – | – | – | inactive | inactive | Dose-dependent effect | Active | inactive | inactive | –

Further lines, with some results ahead:

Activity [1] | Activity [12] | Activity [13] | Structure (SMILES) | Activity (HT-1080 [2]) | Activity (HT-1080 [3]) | Activity (HT-1080 [5]) | Activity (HT-1080 [6]) | inhibition (IMR-32 [8]) | Activity (IMR-32 [11]) | also measured
inactive | – | – | CNC(=O)[C@H](CC(C)C)NC(=O)CCCc1ccccc1 | – | – | – | – | – | – | –
inactive | – | – | CNC(=O)[C@H](CC(C)C)NC(=O)[C@@H](O)[C@H](N)Cc1ccccc1 | – | – | – | – | inactive | inactive | Activity (XIAP (Homo sapiens)): inactive; Activity [7]: inactive; Activity [9]: inactive; inhibition [10]: Active
– | Active | inactive | CC1=C(/C=C/C(C)=C/C=C/C(C)=C/C(=O)O)C(C)(C)CC/C1=N\OCC(=O)NCCOCCOCCNC(=O)[C@H](CC(C)C)NC(=O)[C@@H](O)[C@H](N)Cc1ccccc1 | inactive | – | – | inactive | – | Active | Activity [15]: Active; Activity (HT-1080 [16]): inactive; Activity [17]: Active; Activity [18]: Dose-dependent effect; Activity [19]: inactive; Activity [20]: inactive; Activity [21]: inactive; inhibition (IMR-32 [22]): Dose-dependent effect; Activity (MCF7): inactive; Activity [23]: Active; Activity (HT-1080 [24]): inactive; Activity [25]: Active; Activity [26]: Active; Activity [27]: Active; Activity [28]: inactive
